In paper PMC4253050 (Cellular signalling, 2014):
Each block holds one substance with its values, some of them ahead of it.

Tests used:
[1] = biological target: T1, kB1R (Homo sapiens, UniProt P46663); test: Intracellular Ca2+ response; assay type: cell-based; settings: for effect of pre-stimulation on kB1R response: kB1R expressing cells, discussion summary
T1 sequence (P46663 1-353): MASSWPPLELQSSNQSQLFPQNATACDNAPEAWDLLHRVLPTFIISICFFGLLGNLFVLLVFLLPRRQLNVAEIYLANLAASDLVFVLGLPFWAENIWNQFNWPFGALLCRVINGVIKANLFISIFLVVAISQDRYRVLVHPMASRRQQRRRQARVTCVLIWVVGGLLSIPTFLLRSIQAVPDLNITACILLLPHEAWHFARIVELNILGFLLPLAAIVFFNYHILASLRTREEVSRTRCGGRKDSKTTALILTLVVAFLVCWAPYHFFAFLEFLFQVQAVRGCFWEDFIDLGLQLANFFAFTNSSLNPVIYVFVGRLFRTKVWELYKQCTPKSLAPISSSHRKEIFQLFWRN
Summary of the method: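 Receptor-expressing HEK cells were grown to 80% confluence on polylysine-coated glass coverslips. They were loaded with 2 μM fura-2/AM for 60 min at 37 °C. For pre-stimulation, cells received vehicle or a kinin agonist (e.g. 1 μM BK) for 10 min, then a kB1R agonist. The [Ca²⁺]i rise was quantified as area under the curve and plotted against log dose; n=3, mean ± SE.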

[2] = test system: GPCRs coupled with Gαq (LPA); test: Intracellular Ca2+ response to LPA, HEK cells; assay type: cell-based, human
Summary of the method: (§1)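 Cross-desensitization in HEK293 cells stably expressing kB1R, loaded with fura-2 (2 μM, 60 min, 37 °C) on polylysine coverslips. Cells were given thrombin or LPA followed by kB1R agonist, or kB1R agonist first and then thrombin or LPA. [Ca²⁺]i was read as 510 nm emission at 340/380 nm excitation.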

[3] = biological target: T2, kB2R (Homo sapiens, UniProt P30411); test: Intracellular Ca2+ response; assay type: cell-based; settings: HEK cells stably expressing kB1R and kB2R; first 1 μM DAKD, then 1 μM KD
T2 sequence (P30411 1-391): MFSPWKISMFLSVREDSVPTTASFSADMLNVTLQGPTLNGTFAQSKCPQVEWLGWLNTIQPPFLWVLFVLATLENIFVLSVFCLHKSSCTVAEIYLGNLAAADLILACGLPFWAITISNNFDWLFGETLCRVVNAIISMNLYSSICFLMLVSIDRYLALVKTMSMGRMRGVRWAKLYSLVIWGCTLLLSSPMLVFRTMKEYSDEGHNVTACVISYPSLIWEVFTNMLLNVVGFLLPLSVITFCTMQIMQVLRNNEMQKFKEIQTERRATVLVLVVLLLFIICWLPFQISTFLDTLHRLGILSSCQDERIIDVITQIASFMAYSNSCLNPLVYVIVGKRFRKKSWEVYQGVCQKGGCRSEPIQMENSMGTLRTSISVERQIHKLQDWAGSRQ

[4] = biological target: T1, kB1R; test: [3H]Arachidonic acid release, kB1R-mediated, cells co-expressing kB1R and kB2R; assay type: cell-based; settings: stably co-expressing HEK cells (so in the source); 1 μM
Summary of the method: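 Cells at ~80% confluence were labelled for 18–24 h in growth medium with 0.1% FBS and 1 μCi/ml [³H]arachidonic acid. They were washed three times in HAM's/F12 buffer (HEPES, NaHCO₃, 0.1% fat-free BSA), then incubated with agonist in that buffer at 37 °C. Released label in the collected medium was counted by liquid scintillation.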

[5] = biological target: T1, kB1R; test: [3H]DAKD binding and endocytosis assay, cell surface kB1R, HEK293 cells; settings: HEK cells stably expressing kB1R and kB2R; 10 min, 37 °C (DAKD 1 μM), no acid wash; 4 nM [3H]DAKD 90 min on ice; n=3
Summary of the method: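 Confluent monolayers were rinsed three times in warm PBS and exposed to unlabelled agonist or vehicle (PBS). They were washed with ice-cold PBS, and binding was then done on ice. Cells were washed three times in cold PBS, lysed in 0.2 M NaOH and counted by scintillation. Total binding was taken as label bound in cells given PBS alone.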

[6] = biological target: T1, kB1R; test: Phosphoinositide turnover; assay type: cell-based; settings: stably co-expressing HEK cells; 1 μM
[7] = test system: human lung microvascular endothelial cells (HLMVEC); test: Transendothelial electrical resistance; assay type: cell-based; settings: cytokine-treated HLMVEC; 100 nM; BK in the presence of MGTA; n = 4
Summary of the method: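 Primary HLMVEC (passage 3–6) were grown to confluence on gold electrodes coated with 10 μg/ml fibronectin. Cells were cytokine-primed for 16 h with IL-1β plus 100 U/ml IFN-γ, then moved to EBM-2 with 1% FBS for 1 h and impedance-monitored (ECIS) until baseline was stable. BK samples were pretreated with 40 μM MGTA. Cells received ±100 nM BK for 10 min, then 100 nM DAKD or vehicle, with or without 200 μM pyrogallol; TER recorded.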

[8] = test system: protease activated receptor; test: Intracellular Ca2+ response to thrombin, HEK cells; assay type: cell-based, human
Summary of the method: as §1

[9] = HEK cells stably expressing kB1R
[10] = HEK cells stably expressing kB1R or kB2R

effect of LPA on kB1R response to subsequent DAKD [1, 9]: did not decrease the kB1R response
effect of pre-stimulation on kB1R response [1]: did not reduce the kB1R response
Substance: lysophosphatidic acid [LPA]
increase in [Ca2+]i by LPA ([2]; HEK cells expressing kB1R): relatively lower calcium response than thrombin
cross-desensitization between kB1R, kB2R and LPA [2, 10]: Lack of cross-desensitization

calcium response to 1 μM KD added after pre-stimulation with kB1R agonist [3]: second robust increase
arachidonic acid release response [4]: responded robustly
inhibition of [3H]-DAKD binding, without acid washing [5]: ~ 80%
IP3 turnover response [6]: responded robustly
Substance: des-Arg^10-kallidin [DAKD]
increase in TER [7]: substantial and prolonged
effect of kB1R agonist on calcium response to subsequent LPA [2, 9]: did not reduce the calcium response

inhibition of [3H]-DAKD binding, without acid washing [5]: ~ 80%
Substance: des-Arg^9 -HOE-140 [des-Arg-HOE140]

effect of thrombin on increase in [Ca2+]i induced by subsequent DABK (1 μM) [1, 9]: did not inhibit the increase in [Ca^2+]i
effect of pre-stimulation on kB1R response [1]: did not reduce the kB1R response
Substance: thrombin
increase in [Ca2+]i by thrombin [8, 9]: large increase in [Ca^2+]i
cross-desensitization between kB1R, kB2R and thrombin [8, 10]: Lack of cross-desensitization
